From ChEMBL document CHEMBL3046055, “Synthesis and herbicidal activity of novel N-(2,2,2)-trifluoroethylpyrazole derivatives” (J Agric Food Chem, 2010)

What was measured:
Zea mays [1] = assay: Toxicity against Zea mays var. SHEN DAN 17 (maize) assessed induction of crop injury at 400 g ai/ha using pre-emergence treatment protocol under field trials conditions measured 30 days post soil treatment; format: organism-based; conditions: in vivo, other, 720 h
In short: (§1)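 Pre-emergence application to soil surface within 24 h after maize planting, at 300, 400, 600 or 800 g a.i. ha^-1. Fresh weight of aerial plant parts measured 30 days later; percentage inhibition calculated relative to water-sprayed control.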

Zea mays [2] = assay: Toxicity against Zea mays var. SHEN DAN 17 (maize) assessed induction of crop injury at 300 g ai/ha using pre-emergence treatment protocol under field trials conditions measured 30 days post soil treatment; format: organism-based; conditions: in vivo, other, 720 h; in short: as §1
Convolvulus arvensis = assay: Herbicidal activity against Convolvulus arvensis assessed as inhibition of fresh weed plant weights at 400 g ai/ha using pre-emergence treatment protocol under field trials conditions measured 30 days post soil treatment relative to untreated control; format: functional; conditions: 720 h
In short: (§2)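 Field pre-emergence trial. Treatments were applied to the soil surface within 24 h after maize planting, at 300, 400, 600 and 800 g a.i. ha^-1. Fresh weight of aerial plant parts was measured 30 days later, and percent inhibition calculated relative to the water-sprayed control.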

Portulaca oleracea [3] = assay: Herbicidal activity against Portulaca oleracea assessed as inhibition of fresh weed plant weights at 800 g ai/ha using pre-emergence treatment protocol under field trials conditions measured 30 days post soil treatment relative to untreated control; format: functional; conditions: 720 h; in short: as §2
Portulaca oleracea [4] = assay: Herbicidal activity against Portulaca oleracea assessed as inhibition of fresh weed plant weights at 400 g ai/ha using pre-emergence treatment protocol under field trials conditions measured 30 days post soil treatment relative to untreated control; format: functional; conditions: 720 h; in short: as §2
Eleusine indica [5] = assay: Herbicidal activity against Eleusine indica assessed as inhibition of fresh weed plant weights at 300 g ai/ha using pre-emergence treatment protocol under field trials conditions measured 30 days post soil treatment relative to untreated control; format: functional; conditions: 720 h; in short: as §2
Echinochloa crus-galli [6] = assay: Herbicidal activity against Echinochloa crus-galli (barnyard grass) assessed as inhibition of fresh weed plant weights at 800 g ai/ha using pre-emergence treatment protocol under field trials conditions measured 30 days post soil treatment relative to untreated control; format: functional; conditions: 720 h; in short: as §2
Echinochloa crus-galli [7] = assay: Herbicidal activity against Echinochloa crus-galli (barnyard grass) assessed as inhibition of fresh weed plant weights at 300 g ai/ha using pre-emergence treatment protocol under field trials conditions measured 30 days post soil treatment relative to untreated control; format: functional; conditions: 720 h; in short: as §2
Zea mays [8] = assay: Toxicity against Zea mays var. SHEN DAN 17 (maize) assessed as inhibition of fresh weed plant weights at 600 g ai/ha using pre-emergence treatment protocol under greenhouse conditions relative to untreated control; format: organism-based; conditions: in vivo, other
In short: (§3)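 Pre-emergence test in plastic pots kept in a greenhouse at 22-25 °C. Fresh weight of aerial plant parts was measured 20 days later, and percent inhibition calculated relative to water-sprayed controls. Metolachlor served as the positive control. Three replicates were run per concentration.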

Eleusine indica [9] = assay: Herbicidal activity against Eleusine indica assessed as inhibition of fresh weed plant weights at 300 g ai/ha using pre-emergence treatment protocol under greenhouse conditions relative to untreated control; format: functional; in short: as §3
Eleusine indica [10] = assay: Herbicidal activity against Eleusine indica assessed as inhibition of fresh weed plant weights at 150 g ai/ha using pre-emergence treatment protocol under greenhouse conditions relative to untreated control; format: functional; in short: as §3
Digitaria sanguinalis [11] = assay: Herbicidal activity against Digitaria sanguinalis (hairy crabgrass) assessed as inhibition of fresh weed plant weights at 600 g ai/ha using pre-emergence treatment protocol under greenhouse conditions relative to untreated control; format: functional; in short: as §3
Digitaria sanguinalis [12] = assay: Herbicidal activity against Digitaria sanguinalis (hairy crabgrass) assessed as inhibition of fresh weed plant weights at 600 g ai/ha using pre-emergence treatment protocol under field trials conditions measured 30 days post soil treatment relative to untreated control; format: functional; conditions: 720 h; in short: as §2
Digitaria sanguinalis [13] = assay: Herbicidal activity against Digitaria sanguinalis (hairy crabgrass) assessed as inhibition of fresh weed plant weights at 400 g ai/ha using pre-emergence treatment protocol under field trials conditions measured 30 days post soil treatment relative to untreated control; format: functional; conditions: 720 h; in short: as §2
Echinochloa crus-galli [14] = assay: Herbicidal activity against Echinochloa crus-galli (barnyard grass) assessed as inhibition of root growth at […] measured 7 days post treatment; format: functional; design: dose or concentration left out as unconfirmed; conditions: 168 h, read-out: GI

Cc1nn(CC(F)(F)F)c(CS(=O)(=O)C2=NOC(C)(C)C2)c1Cl
Activity (Zea mays [1]): 0% | Activity (Zea mays [2]): 0% | inhibition at 400 g/ha (Convolvulus arvensis): 16% | inhibition at 800 g/ha (Portulaca oleracea [3]): 100% | inhibition at 400 g/ha (Portulaca oleracea [4]): 85% | inhibition at 300 g/ha (Eleusine indica [5]): 97% | inhibition at 800 g/ha (Echinochloa crus-galli [6]): 100% | inhibition at 300 g/ha (Echinochloa crus-galli [7]): 100% | inhibition (INH) (Zea mays [8]): 1% | inhibition at 300 g/ha (Eleusine indica [9]): 99% | inhibition at 150 g/ha (Eleusine indica [10]): 97% | inhibition at 600 g/ha (Digitaria sanguinalis [11]): 100% | inhibition at 600 g/ha (Digitaria sanguinalis [12]): 100% | inhibition at 400 g/ha (Digitaria sanguinalis [13]): 98% | inhibition of growth (Echinochloa crus-galli [14]): 62%
